This test deals with RBL-2H3. The experiment in a line: Inhibition of IgE receptor/FcERI mediated leukotriene release from rat RBL-2H3 cells. The test is classed as functional, cell-based. An outline of the steps:
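RBL-2H3 rat mast cells were sensitized with monoclonal anti-DNP IgE ([…]) for 1 h at 37 °C, washed to remove unbound IgE, and overlaid with PIPES-buffered saline containing 1 mM CaCl2. Cells were preincubated with compound or vehicle, then challenged with 20 ng/mL DNP-BSA for 30 min at 37 °C and centrifuged at 200g for 10 min at 4 °C. LTC4 was measured in cell-free supernatants and reported as IC50.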
A word on the IC50: it is the concentration that gives 50% inhibition. For `S=C(NCCc1c[nH]c2ccccc12)Nc1ccc(Cl)cn1`, the IC50 worked out at 4.9 µM. Compound `Cc1cccc(N/C(S)=N/[C@@H](C)c2cccc3ccccc23)n1` registered an IC50 of 1.6 µM.

Turning to `C[C@H](/N=C(\S)Nc1nc2ccccc2s1)c1cccc2ccccc12`, the half-inhibitory concentration (IC50) was more than 100 µM. Under `Cc1csc(N/C(S)=N/[C@@H](C)c2cccc3ccccc23)n1` stands 83.2 µM; under `Cc1ccc(N/C(S)=N/[C@@H](C)c2cccc3ccccc23)nc1`, more than 100 µM; under `CCOC(=O)Cc1csc(/N=C(\S)N[C@H](C)c2cccc3ccccc23)n1`, 0.002 µM.

The compound `C[C@@H](/N=C(\S)Nc1nccs1)c1cccc2ccccc12` came in with a half-maximal inhibitory concentration (IC50) of more than 100 µM. Then `COc1cc2ncnc(Nc3cc(Br)c(O)c(Br)c3)c2cc1OC`, with 6.8 µM; and `C[C@H](/N=C(\S)Nc1nccs1)c1cccc2ccccc12`, with more than 100 µM; and `Cc1ccc(N/C(S)=N/[C@H](C)c2cccc3ccccc23)nc1`, with 0.005 µM. `Cc1csc(N/C(S)=N/[C@H](C)c2cccc3ccccc23)n1` came in with a 50% inhibitory concentration (IC50) of 25.9 µM. As to `Oc1ccc(CC/N=C(\S)Nc2ccccn2)cc1`, the half-maximal inhibitory concentration (IC50) stood at 8.5 µM. Then `C[C@@H](/N=C(\S)Nc1ccccn1)c1cccc2ccccc12`, with more than 100 µM; and `C[C@H](/N=C(\S)Nc1ccc(Br)cn1)c1cccc2ccccc12`, with more than 100 µM.

In turn, `COc1ccc2nc(/N=C(\S)N[C@H](C)c3cccc4ccccc34)sc2c1` gave a 50% inhibitory concentration (IC50) of more than 100 µM. The compound `CCOC(=O)Cc1csc(/N=C(\S)N[C@@H](C)c2cccc3ccccc23)n1` displayed a 50% inhibitory concentration (IC50) of 0.002 µM. As for `Oc1ccc(CC/N=C(\S)Nc2ccc(Br)cn2)cc1`, the IC50 turned out to be 16.8 µM. Then `Oc1ccc(CC/N=C(\S)Nc2ccc(Cl)cn2)cc1`, with 12.6 µM. Then `S=C(NCCc1c[nH]c2ccccc12)Nc1ccc(Br)cn1`, with 6.1 µM; and `C[C@@H](/N=C(\S)Nc1nc2ccccc2s1)c1cccc2ccccc12`, with 18.9 µM; and `C[C@@H](/N=C(\S)Nc1ccc(Cl)cn1)c1cccc2ccccc12`, with more than 100 µM. In turn, `C[C@H](/N=C(\S)Nc1ccccn1)c1cccc2ccccc12` returned a 50% inhibitory concentration (IC50) of more than 100 µM. The compound `Cc1cc(C)nc(N/C(S)=N/[C@@H](C)c2cccc3ccccc23)c1` displayed an IC50 of more than 100 µM. The compound `Cc1cccc2sc(N/C(S)=N/[C@H](C)c3cccc4ccccc34)nc12` came in with an IC50 of more than 100 µM. For `Cc1cc(C)nc(N/C(S)=N/[C@H](C)c2cccc3ccccc23)c1`, the concentration for half-maximal inhibition (IC50) was more than 100 µM. Then `Cc1cccc2sc(N/C(S)=N/[C@@H](C)c3cccc4ccccc34)nc12`, with more than 100 µM.

The values above are taken from ChEMBL document CHEMBL1136558, “Inhibition of mast cell leukotriene release by thiourea derivatives” (Bioorg Med Chem Lett, 2003).
